The source made the active and inactive calls. The rule behind the calls is not given here.
Legend:
[1] = tested on: HUVEC; test: Antiproliferative activity against HUVEC incubated for 48 hrs by MTT assay; type: functional, cell-based; conditions: Homo sapiens
How it was run: (§1)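 8000 cells per well in complete medium, settled overnight at 37 °C under 5% CO2. Compounds were added from DMSO over a range of concentrations and incubated 48 h at 37 °C. MTT (5% solution) was added for 4 h and absorbance read at 570 nm. IC50 was taken from survival-versus-concentration curves. Negative control was 0.1% DMSO.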

[2] = tested on: HepG2; test: Antiproliferative activity against human HepG2 cells incubated for 48 hrs by MTT assay; type: functional, cell-based; conditions: HepG2, 48 h; how it was run: as §1
[3] = tested on: PC-3; test: Antiproliferative activity against human PC-3 cells incubated for 48 hrs by MTT assay; type: functional, cell-based; conditions: PC-3, 48 h; how it was run: as §1
[4] = tested on: T47D; test: Antiproliferative activity against human T47D cells incubated for 48 hrs by MTT assay; type: functional, cell-based; how it was run: as §1
[5] = tested on: Chorioallantoic membrane; test: Vascular disruptive effect in chicken fertilized egg chorioallantoic membrane assessed as reduced length of blood vessels by CAM assay; type: functional, tissue-based; conditions: Gallus gallus
[6] = tested on: Chorioallantoic membrane; test: Vascular disruptive effect in chicken fertilized egg chorioallantoic membrane assessed as decrease in number of capillary blood vessels by CAM assay relative to control; type: functional, tissue-based; parameters: concentration or dose not given beside the values; conditions: Gallus gallus, dose or concentration not given here
[7] = tested on: PC-3; test: Induction of cell cycle arrest in human PC-3 cells assessed as number of cells at S phase at IC50 after 48 hrs by flow cytometry (reference value: 44.12%); type: functional
[8] = tested on: PC-3; test: Induction of cell cycle arrest in human PC3 cells assessed as accumulation at G1 phase at IC50 after 48 hrs by flow cytometry (reference value: 44.11%); type: functional
[9] = tested on: HUVEC; test: Induction of apoptosis in HUVEC assessed as viable cells at IC50 measured after 48 hrs by Annexin V-FITC/propidium iodide staining based flow cytometry (reference value: 87.4%); type: functional, Homo sapiens
[10] = tested on: HUVEC; test: Induction of cell cycle arrest in HUVEC assessed as number of cells at G1 phase at IC50 after 48 hrs by flow cytometry (reference value: 40.93%); type: functional, Homo sapiens
How it was run: (§2)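 Cells were PI-stained and analysed by flow cytometry, with the phase fractions (subG1, G1, S, G2/M) taken from DNA content.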

[11] = tested on: HUVEC; test: Induction of cell cycle arrest in HUVEC assessed as number of cells at S phase at IC50 after 48 hrs by flow cytometry (reference value: 41.49%); type: functional, Homo sapiens; how it was run: as §2
[12] = tested on: HUVEC; test: Induction of apoptosis in HUVEC assessed as late apoptotic cells at IC50 measured after 48 hrs by Annexin V-FITC/propidium iodide staining based flow cytometry (reference value: 7.23%); type: functional, Homo sapiens
[13] = tested on: PC-3; test: Induction of apoptosis in human PC-3 cells assessed as necrotic cells at IC50 measured after 48 hrs by Annexin V-FITC/propidium iodide staining based flow cytometry (reference value: 7.74%); type: functional
[14] = Cytotoxicity against human Hu02 cells incubated for 48 hrs by MTT assay; type: cell-based; conditions: Hu02, 48 h; how it was run: as §1
[15] = tested on: HUVEC; test: Induction of apoptosis in HUVEC assessed as necrotic cells at IC50 measured after 48 hrs by Annexin V-FITC/propidium iodide staining based flow cytometry (reference value: 0.891%); type: functional, Homo sapiens
[16] = tested on: PC-3; test: Induction of apoptosis in human PC-3 cells assessed as viable cells at IC50 measured after 48 hrs by Annexin V-FITC/propidium iodide staining based flow cytometry (reference value: 81.4%); type: functional
[17] = tested on: PC-3; test: Induction of apoptosis in human PC-3 cells assessed as early apoptotic cells at IC50 measured after 48 hrs by Annexin V-FITC/propidium iodide staining based flow cytometry (reference value: 4.7%); type: functional
[18] = tested on: PC-3; test: Induction of cell cycle arrest in human PC-3 cells assessed as number of cells at SubG1 phase at IC50 after 48 hrs by flow cytometry; type: functional
[19] = tested on: PC-3; test: Induction of apoptosis in human PC-3 cells assessed as late apoptotic cells at IC50 measured after 48 hrs by Annexin V-FITC/propidium iodide staining based flow cytometry (reference value: 5.16%); type: functional
[20] = tested on: PC-3; test: Down-regulation of VEGFR2 phosphorylation in human PC-3 cells at 48 hrs by Western blot analysis; type: functional, cell-based; conditions: dose 2.4-5.4 µM
How it was run: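 PC3 cells treated for 48 h at 2.4, 3.6 and 5.4 µM. Lysates run on 12% SDS-PAGE and transferred to nitrocellulose. Membranes probed overnight at 4 °C (12 h) for VEGFR-2 and p-VEGFR-2, with beta-actin as loading control. Detection by ECL.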

[21] = tested on: PC-3; test: Down-regulation of VEGFR2 phosphorylation in human PC-3 cells by Western blot analysis; type: functional, cell-based; conditions: time 24-72 hrs, TDE = time-dependent effect
[22] = tested on: PC-3; test: Induction of cell cycle arrest in human PC-3 cells assessed as number of cells at G2 phase at IC50 after 48 hrs by flow cytometry (reference value: 15.97%); type: functional
[23] = tested on: HUVEC; test: Induction of cell cycle arrest in HUVEC assessed as number of cells at G2 phase at IC50 after 48 hrs by flow cytometry (reference value: 6.25%); type: functional, Homo sapiens; how it was run: as §2
[24] = tested on: HUVEC; test: Induction of apoptosis in HUVEC assessed as early apoptotic cells at IC50 measured after 48 hrs by Annexin V-FITC/propidium iodide staining based flow cytometry (reference value: 4.51%); type: functional, Homo sapiens

Row | Compound | IC50 [1] | IC50 [2] | IC50 [3] | IC50 [4] | inhibition [5] | inhibition [6] | Activity [7] | Activity [8] | Activity [13] | Activity [16] | Activity [17] | further results
1 | O=C(Nc1ccccc1)Nc1nnc(Sc2ncnc3scc(-c4ccncc4)c23)s1 | 19.3 µM | 19.4 µM | 5.7 µM | 23.3 µM |  |  |  |  |  |  |  | 
2 | O=C(Nc1ccc(Cl)cc1)Nc1nnc(Sc2ncnc3scc(-c4ccncc4)c23)s1 | 11.6 µM | 28.9 µM | 7.7 µM | 23.3 µM | inactive | 21% |  |  |  |  |  | 
3 | Cc1cccc(NC(=O)Nc2nnc(Sc3ncnc4scc(-c5ccncc5)c34)s2)c1 | 12.2 µM | 20.7 µM | 5.2 µM | 27.2 µM | inactive | 29% |  |  |  |  |  | 
4 | O=C(Nc1ccc(Cl)c(C(F)(F)F)c1)Nc1nnc(Sc2ncnc3scc(-c4ccncc4)c23)s1 | 18.4 µM | 45.3 µM | 12.1 µM | 28 µM |  |  |  |  |  |  |  | 
5 | CNC(=O)c1cc(Oc2ccc(NC(=O)Nc3ccc(Cl)c(C(F)(F)F)c3)cc2)ccn1 [SORAFENIB] | 2.8 µM | 29.6 µM | 15.5 µM | 6.4 µM |  |  | 22.32% | 66.19% | 23.6% | 57.9% | 1.92% | Activity [9]: 59.9%; Activity [10]: 58.69%; Activity [11]: 27.1%; Activity [12]: 23.8%; IC50 [14]: 40 µM; Activity [15]: 16.4%
6 | O=C(Nc1ccc(F)cc1)Nc1nnc(Sc2ncnc3scc(-c4ccncc4)c23)s1 | 28.3 µM | 31.7 µM | 0.97 µM | 18.9 µM | inactive | 27% | 29.76% | 55.92% | 32.2% | 43.3% | 1.47% | Activity [18]: 9.73%; Activity [19]: 23%
7 | O=C(Nc1ccc(Cl)c(Cl)c1)Nc1nnc(Sc2ncnc3scc(-c4ccncc4)c23)s1 | 7.8 µM | 61.9 µM | 3.6 µM | 14.6 µM |  | 65% | 40.58% | 45.2% | 12.6% | 43.2% | 7.17% | Activity [18]: 4.38%; Activity [9]: 55.2%; Activity [10]: 48.3%; inhibition [20]: Dose-dependent effect; Activity [11]: 49.8%; inhibition ([5]; dose or concentration not given here): 46%; Activity [12]: 17%; Activity [19]: 37%; inhibition [21]: Tde; Activity [22]: 12.85%; Activity [23]: 5.53%; IC50 [14]: 34.3 µM; Activity [24]: 4.65%; Activity [15]: 21%
